Assay results reported in ChEMBL document CHEMBL1136510, “Nociceptin/Orphanin FQ(1-13)NH2 analogues modified in the Phe1-Gly2 peptide bond” (Bioorg Med Chem Lett, 2003).
Calls of active or inactive are those of the source. The calls are words filed in the database; no cut-off is given here.

Key:
Mus musculus [1] = organism: Mus musculus; test: (§1) Agonistic activity determined by its ability to inhibit the electrically evoked contraction of the mouse vas deferens (mVD); assay type: functional, organism-based
In short: (§2)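 Isolated mouse vas deferens, electrically stimulated; inhibition of evoked twitch contraction. Cumulative concentration-response curves up to 10 µM (highest concentration tested); potency expressed as pEC50.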

Mus musculus [2] = organism: Mus musculus; test: as §1; assay type: functional; in short: as §2
Mus musculus [3] = organism: Mus musculus; test: Agonistic activity determined by its ability to inhibit the electrically evoked contraction of the mouse vas deferens (mVD); Inactive up to 10 uM; assay type: functional; in short: as §2

In the case of `C[C@H](NC(=O)CNC(=O)[C@@H](NC(=O)[C@H](Cc1ccccc1)NC(=O)CNC(=O)CNC(=O)[C@@H](N)Cc1ccccc1)[C@@H](C)O)C(=O)N[C@@H](CCCNC(=N)N)C(=O)N[C@@H](CCCCN)C(=O)N[C@@H](CO)C(=O)N[C@@H](C)C(=O)N[C@@H](CCCNC(=N)N)C(=O)N[C@@H](CCCCN)C(N)=O`, the EC50 (Mus musculus [1]) is reported as 0.0141 µM and the Emax (Mus musculus [2]) is reported as 90%.

With `C[C@H](NC(=O)CNC(=O)[C@@H](NC(=O)[C@H](Cc1ccccc1)NC(=O)CNC(=O)CNC[C@@H](N)Cc1ccccc1)[C@H](C)O)C(=O)N[C@@H](CCCN=C(N)N)C(=O)N[C@@H](CCCCN)C(=O)N[C@@H](CO)C(=O)N[C@@H](C)C(=O)N[C@@H](CCCN=C(N)N)C(=O)N[C@@H](CCCCN)C(N)=O` the “Log EC50” value (Mus musculus [3]) was “inactive”.
